ChEMBL document CHEMBL4477233, “Discovery of novel TAOK2 inhibitor scaffolds from high-throughput screening” (Bioorg Med Chem Lett, 2016)
Calls of active or inactive are those of the source. No cut-off for these calls is given here.

Target: T1, Serine/threonine-protein kinase TAO2 (Homo sapiens) (UniProt Q9UL54)
T1 sequence (whole entry): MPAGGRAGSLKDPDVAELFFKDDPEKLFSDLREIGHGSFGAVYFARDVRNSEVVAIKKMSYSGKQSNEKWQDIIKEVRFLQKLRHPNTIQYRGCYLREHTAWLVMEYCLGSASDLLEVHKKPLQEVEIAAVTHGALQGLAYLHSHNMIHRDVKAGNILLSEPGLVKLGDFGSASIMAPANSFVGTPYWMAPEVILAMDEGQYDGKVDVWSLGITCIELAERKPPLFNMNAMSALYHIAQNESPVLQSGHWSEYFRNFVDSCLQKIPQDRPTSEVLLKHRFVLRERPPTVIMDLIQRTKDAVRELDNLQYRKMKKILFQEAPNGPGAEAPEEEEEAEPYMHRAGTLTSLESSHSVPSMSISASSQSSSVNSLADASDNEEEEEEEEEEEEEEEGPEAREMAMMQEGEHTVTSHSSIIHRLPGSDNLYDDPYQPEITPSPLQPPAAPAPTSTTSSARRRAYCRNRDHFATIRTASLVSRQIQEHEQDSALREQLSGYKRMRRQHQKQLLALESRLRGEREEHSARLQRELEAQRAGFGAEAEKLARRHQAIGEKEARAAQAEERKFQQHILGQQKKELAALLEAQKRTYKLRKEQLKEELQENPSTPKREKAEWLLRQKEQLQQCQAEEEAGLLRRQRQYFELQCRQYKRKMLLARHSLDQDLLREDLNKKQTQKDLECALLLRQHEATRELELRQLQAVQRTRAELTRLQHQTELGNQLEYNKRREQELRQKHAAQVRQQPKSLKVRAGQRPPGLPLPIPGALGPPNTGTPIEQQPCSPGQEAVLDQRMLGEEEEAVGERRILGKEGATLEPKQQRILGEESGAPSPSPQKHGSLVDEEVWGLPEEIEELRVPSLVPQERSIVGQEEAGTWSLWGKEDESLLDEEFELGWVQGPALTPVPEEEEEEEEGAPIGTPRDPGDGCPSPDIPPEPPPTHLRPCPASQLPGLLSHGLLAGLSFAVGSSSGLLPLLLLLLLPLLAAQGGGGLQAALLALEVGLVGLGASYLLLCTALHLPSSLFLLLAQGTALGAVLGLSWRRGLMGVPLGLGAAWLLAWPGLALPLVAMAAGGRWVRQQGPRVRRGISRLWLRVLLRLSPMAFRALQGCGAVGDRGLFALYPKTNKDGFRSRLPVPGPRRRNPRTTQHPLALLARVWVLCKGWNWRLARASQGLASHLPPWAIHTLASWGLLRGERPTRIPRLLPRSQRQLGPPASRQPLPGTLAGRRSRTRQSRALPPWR
Assay: Inhibition of TAOK2 in human U2OS cells assessed as inhibition of cellular autophagy measured as GFP-LC3 accumulation at 50 uM after 24 hrs by flow cytometric analysis
Type: cell-based
Method in brief: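 U2OS cells stably expressing GFP–LC3 were exposed to compound at 50 µM in the medium for 24 h. GFP fluorescence was read by flow cytometry. The median value from 20,000 cells per condition was normalized to DMSO vehicle within each experiment. Data are mean + SD of >2 independent experiments, compared with vehicle by unpaired t test.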

Row | SMILES | inhibition
1 | O=C(Nc1cccc(-c2nc3ccccc3c(=O)o2)c1)c1ccccc1Br | Active
2 | COc1ccc(O)c(/C=C2/SC(=S)NC2=O)c1 | Active
3 | CO/C1=C\C(C)=C\[C@@H](C)[C@@H](O)[C@@H](C)C/C(C)=C/C=C/[C@H](OC)[C@@H]([C@@H](C)[C@@H](O)[C@H](C)[C@@]2(O)C[C@@H](O)[C@H](C)[C@@H](C(C)C)O2)OC1=O | Active

Target: T2, Serine/threonine-protein kinase TAO2 (Rattus norvegicus) (UniProt Q9JLS3)
T2 sequence (whole entry): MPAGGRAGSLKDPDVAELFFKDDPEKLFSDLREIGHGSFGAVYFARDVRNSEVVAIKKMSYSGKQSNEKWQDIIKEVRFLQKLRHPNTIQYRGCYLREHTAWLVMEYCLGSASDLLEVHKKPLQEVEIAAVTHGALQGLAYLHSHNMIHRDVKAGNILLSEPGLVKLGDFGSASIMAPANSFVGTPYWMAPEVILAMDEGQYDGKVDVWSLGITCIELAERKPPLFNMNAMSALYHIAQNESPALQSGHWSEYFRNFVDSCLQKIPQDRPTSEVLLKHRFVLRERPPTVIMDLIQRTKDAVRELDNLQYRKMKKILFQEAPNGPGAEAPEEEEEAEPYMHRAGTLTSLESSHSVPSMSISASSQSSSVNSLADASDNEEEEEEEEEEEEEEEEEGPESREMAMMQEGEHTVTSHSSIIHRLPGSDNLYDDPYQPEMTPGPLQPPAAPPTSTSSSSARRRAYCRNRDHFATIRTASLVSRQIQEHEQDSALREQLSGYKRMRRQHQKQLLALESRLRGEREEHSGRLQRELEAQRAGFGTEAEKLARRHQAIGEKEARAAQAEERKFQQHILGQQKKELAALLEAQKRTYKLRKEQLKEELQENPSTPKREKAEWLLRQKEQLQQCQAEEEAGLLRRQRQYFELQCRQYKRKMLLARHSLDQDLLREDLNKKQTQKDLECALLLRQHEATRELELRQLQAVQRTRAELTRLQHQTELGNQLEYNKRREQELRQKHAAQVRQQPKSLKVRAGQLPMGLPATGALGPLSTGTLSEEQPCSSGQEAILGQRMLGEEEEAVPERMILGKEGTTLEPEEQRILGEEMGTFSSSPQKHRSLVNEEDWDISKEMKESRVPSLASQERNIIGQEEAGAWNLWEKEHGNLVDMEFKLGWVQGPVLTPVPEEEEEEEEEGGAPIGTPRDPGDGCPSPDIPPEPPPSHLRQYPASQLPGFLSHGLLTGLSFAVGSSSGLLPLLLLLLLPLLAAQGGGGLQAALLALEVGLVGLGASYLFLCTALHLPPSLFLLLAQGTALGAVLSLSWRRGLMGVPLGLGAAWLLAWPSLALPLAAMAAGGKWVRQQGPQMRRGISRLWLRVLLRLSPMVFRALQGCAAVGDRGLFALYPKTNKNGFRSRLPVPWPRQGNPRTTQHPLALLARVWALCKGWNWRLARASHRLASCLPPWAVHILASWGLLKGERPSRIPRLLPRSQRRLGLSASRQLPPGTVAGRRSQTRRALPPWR
Assay: Binding affinity to rat TAOK2 (1 to 320 residues) expressed in Baculovirus/insect cell expression system assessed as change in melting temperature at 1 uM by SYPRO orange dye-based DSF analysis
Method in brief: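 Differential scanning fluorimetry: each compound's melting-temperature shift (ΔTm, °C) was measured on the kinase protein. Compounds giving a TAOK2 ΔTm above 0.5 °C were also run against p38 and ASK1. Selectivity (ΔΔTm) was taken as the TAOK2 ΔTm minus the p38 or ASK1 ΔTm.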

Row | SMILES | ΔTm [°C]
4 | O=C(Nc1cccc(-c2nc3ccccc3c(=O)o2)c1)c1ccccc1Br | -0.6
5 | COc1ccc(O)c(/C=C2/SC(=S)NC2=O)c1 | -0.2
6 | Cc1cccc(NC(=S)N/N=C/c2c[nH]c3ccccc23)c1 | 0.5

Target: T1, Serine/threonine-protein kinase TAO2 (Homo sapiens)
Assay: Inhibition of TAOK2 in human U2OS cells assessed as inhibition of cellular autophagy measured as P62 accumulation at 50 uM after 24 hrs by western blot analysis
Type: cell-based
Method in brief: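 GFP–LC3-expressing U2OS cells were treated for 24 h with compound at 50 µM or with DMSO alone. p62 (SQSTM1) abundance was then assessed by Western blotting as a readout of autophagic degradation.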

Row | SMILES | inhibition
7 | O=C(Nc1cccc(-c2nc3ccccc3c(=O)o2)c1)c1ccccc1Br | Active

Target: T3, Serine/threonine-protein kinase TAO2 (Rattus norvegicus, UniProt Q9JLS3)
T3 sequence (Q9JLS3 whole entry): T2 sequence (whole entry)
Assay: Inhibition of rat TAOK2 (1 to 320 residues) expressed in Baculovirus/insect cell expression system assessed as remaining activity using MBP as substrate and [32P]ATP measured after 10 mins by Kinase-Glo assay

Row | SMILES | IC50 [µM]
8 | CC(=O)Nc1nc(C)c(-c2csc(Nc3ccccc3)n2)s1 | 1.1
9 | Cc1nc(NC(=O)c2ccccc2)sc1-c1csc(Nc2ccc(S(N)(=O)=O)cc2)n1 | 0.8
10 | CC(=O)Nc1nc(C)c(-c2csc(Nc3cccc(C(=O)O)c3)n2)s1 | 1.3
11 | O=C(Nc1cccc(-c2nc3ccccc3c(=O)o2)c1)c1ccccc1Br | 4
12 | CCN(CC)c1ccc(Nc2nc(-c3sc(NC(C)=O)nc3C)cs2)cc1 | 1.7
13 | CN1c2ccc(S(C)(=O)=O)cc2SC1NC(=O)/C=C/c1ccc(F)cc1 (stereo not drawn) | 0.8
14 | COc1ccc(O)c(/C=C2/SC(=S)NC2=O)c1 | 3
15 | Cc1nc(N)sc1-c1csc(Nc2cccc([N+](=O)[O-])c2)n1 | 1.7
16 | CCC(=O)Nc1nc(C)c(-c2csc(Nc3ccc(N(C)C)cc3)n2)s1 | 1.2
17 | O=C(NCC1COc2ccccc2O1)c1ccc2c(=O)n(Cc3ccco3)c(=S)[nH]c2c1 (stereo not drawn) | 0.6
18 | Cc1cccc(Nc2nc(-c3sc(N)nc3C)cs2)c1 | 1.7
19 | Cc1cccc(NC(=S)N/N=C/c2c[nH]c3ccccc23)c1 | 1
20 | CC(=O)Nc1nc(C)c(-c2csc(Nc3ccc(Br)cc3)n2)s1 | 1
21 | CC(=O)Nc1nc(C)c(-c2csc(Nc3cccc([N+](=O)[O-])c3)n2)s1 | 10.1
22 | CC(=O)Nc1nc(C)c(-c2csc(Nc3ccccc3C)n2)s1 | 1.8
23 | CCC(=O)Nc1nc(C)c(-c2csc(Nc3cc(Cl)ccc3C)n2)s1 | 1.6
24 | COc1ccc(Cl)cc1Nc1nc(-c2sc(NC(C)=O)nc2C)cs1 | 1.1
25 | CC(=O)c1cccc(Nc2nc(-c3sc(N)nc3C)cs2)c1 | 1.4
26 | Cc1nc(N)sc1-c1csc(Nc2cccc(Cl)c2)n1 | 3.1
27 | CCC(=O)Nc1nc(C)c(-c2csc(Nc3cccc([N+](=O)[O-])c3)n2)s1 | 1
28 | CC(=O)Nc1nc(C)c(-c2csc(Nc3ccc([N+](=O)[O-])cc3)n2)s1 | 10
29 | CC(=O)Nc1nc(C)c(-c2csc(Nc3cccc(C(C)=O)c3)n2)s1 | 12
30 | Cc1nc(N)sc1-c1csc(Nc2cccc(O)c2)n1 | 1.4

Row | SMILES | IC50 [µM]
31 | CCC(=O)Nc1nc(C)c(-c2csc(Nc3ccc(N(CC)CC)cc3)n2)s1 | 2.7
32 | CN1c2ccc(S(C)(=O)=O)cc2SC1NC(=O)CCCOC1CCCCC1 (stereo not drawn) | 1.9
33 | CCC(=O)Nc1nc(C)c(-c2csc(Nc3ccc(S(N)(=O)=O)cc3)n2)s1 | 1
34 | CC(=O)Nc1nc(C)c(-c2csc(Nc3cccc(C)c3)n2)s1 | 0.9
35 | CCC(=O)Nc1nc(C)c(-c2csc(Nc3ccc([N+](=O)[O-])cc3)n2)s1 | 1
36 | CCOc1ccccc1Nc1nc(-c2sc(NC(C)=O)nc2C)cs1 | 1.6
37 | CCC(=O)Nc1nc(C)c(-c2csc(Nc3cccc(O)c3)n2)s1 | 1
38 | CCC(=O)Nc1nc(C)c(-c2csc(Nc3cccc(C(=O)O)c3)n2)s1 | 1.7
39 | CCC(=O)Nc1nc(C)c(-c2csc(Nc3ccc(NC(C)=O)cc3)n2)s1 | 1.9
40 | CN1c2ccc(S(C)(=O)=O)cc2SC1NC(=O)CC1CCC(Br)CC1 (stereo not drawn) | 1.4
41 | Cc1nc(N)sc1-c1csc(Nc2ccc([N+](=O)[O-])cc2)n1 | 1
42 | CCC(=O)Nc1nc(C)c(-c2csc(Nc3ccccc3OC)n2)s1 | 1.4
43 | COc1ccccc1Nc1nc(-c2sc(NC(C)=O)nc2C)cs1 | 2.1
44 | COc1ccc(Cl)cc1Nc1nc(-c2sc(N)nc2C)cs1 | 1 to 1.5
45 | CCC(=O)Nc1nc(C)c(-c2csc(Nc3ccc(O)cc3)n2)s1 | 1.6
46 | CN1c2ccc(S(C)(=O)=O)cc2SC1NC(=O)CCCc1ccccc1 (stereo not drawn) | 1.7
47 | CN1c2ccc(S(C)(=O)=O)cc2SC1NC(=O)c1ccc(C(=O)c2ccccc2)cc1 (stereo not drawn) | 1
48 | CC(=O)Nc1nc(C)c(-c2csc(Nc3ccc(C)cc3)n2)s1 | 1.1
49 | CC(=O)Nc1nc(C)c(-c2csc(Nc3ccc(O)cc3)n2)s1 | 3.8
50 | O=C(NCCSCc1ccccc1)c1ccc2c(=O)n(C3CCCCC3)c(=S)[nH]c2c1 | 1.9
51 | CCOc1ccccc1Nc1nc(-c2sc(NC(=O)CC)nc2C)cs1 | 0.6
52 | Cc1nc(N)sc1-c1csc(Nc2ccc(S(N)(=O)=O)cc2)n1 | 1.4
53 | COc1ccc(OC)c(Nc2nc(-c3sc(N)nc3C)cs2)c1 | 1
